NALP1 inh = NALP1 inflammasome inhibitors in reconstituted yeast, colorimetric, S. cerevisiae, triplicate retest | S. cerevisiae NALP1/ASC/caspase-1 growth, X-gal OD620, 72 h | inhibition, % at 10 µM | 0.61% of 280,000 active; in the data active = inhibition mostly above about 24%, no sharp cut-off; inactive = mostly below about 32%
Arr AP2 block = inhibitors of beta-arrestin/AP2 binding, primary screen, biochemical, GPCR trafficking, flow cytometry; beta-arrestin 1 C-terminal peptide binding to AP2 beta2-adaptin appendage (human); FITC-arrestin peptide / GST-AP2 beads; AP2 beta2 appendage carries R879A mutation; AID 504490, 2011; inhibition, % at 10 µM; 0.31% of 340,000 active;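 active = inhibition above a set limit, near 3 SD of compounds lacking own fluorescence, cut at about 54% in these data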;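 also: plate controls were DMSO wells for no effect and 5 µM unlabelled arrestin peptide for full effect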
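System: GST-AP2 R879A bound to glutathione beads, E. coli-expressed. Also added: 50 nM FITC-arrestin peptide. Schedule: compound with beads 12 min RT, then probe 1 h RT. Signal: bead flow cytometry, FITC channel. Read-out basis: percent response.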
PolyA inhibitor = polyadenylation inhibitors in yeast reporter cells, primary screen, luminescence, S. cerevisiae; AID 1875, 2009; 0.02% of 300,000 active; S. cerevisiae SKY197-pL101 polyadenylation reporter, beta-gal luminescence; efflux-impaired pdr1/pdr3 knockout yeast; score 100 = 6 SD above DMSO; activity score, % at 12 µM;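 active = lowest replicate activity score at least 50, where 100 means six control SD above control mean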;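 also: yeast exposed to compound for 9 h at 30 °C; higher score means more reporter readthrough which indicates perturbed polyadenylation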
NALP3 yeast inh = NALP3 inflammasome inhibitors in reconstituted yeast, primary screen, luminescence, uHTS. Yeast reconstituted NLRP3/ASC/caspase-1, beta-gal luminescence, 24 h. inhibition, % at 10 µM. 0.39% of 330,000 active. AID 2825, 2010;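 active = inhibition of 50% or more; inactive = inhibition below 50%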;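 also: plate controls were induced DMSO wells for no effect and uninduced yeast grown without galactose for full effect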
DSG3 Ab inh = inhibitors of pemphigus antibody binding to DSG3, primary screen, biochemical, bead-based, flow cytometry, scFv-GFP. binding (percent of control), % at 10 µM. AID 588358, 2011. 0.48% of 310,000 active. Desmoglein-3 (Homo sapiens), P32926. DSG3-coupled beads, scFv-anti-DSG3-GFP binding; active compounds read low;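 active = binding more than 3 SD below its plate's average and above zero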;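 also: hits lower antibody fragment binding to DSG3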
Target sequence (P32926 whole entry, looked up, the tested form may be a part): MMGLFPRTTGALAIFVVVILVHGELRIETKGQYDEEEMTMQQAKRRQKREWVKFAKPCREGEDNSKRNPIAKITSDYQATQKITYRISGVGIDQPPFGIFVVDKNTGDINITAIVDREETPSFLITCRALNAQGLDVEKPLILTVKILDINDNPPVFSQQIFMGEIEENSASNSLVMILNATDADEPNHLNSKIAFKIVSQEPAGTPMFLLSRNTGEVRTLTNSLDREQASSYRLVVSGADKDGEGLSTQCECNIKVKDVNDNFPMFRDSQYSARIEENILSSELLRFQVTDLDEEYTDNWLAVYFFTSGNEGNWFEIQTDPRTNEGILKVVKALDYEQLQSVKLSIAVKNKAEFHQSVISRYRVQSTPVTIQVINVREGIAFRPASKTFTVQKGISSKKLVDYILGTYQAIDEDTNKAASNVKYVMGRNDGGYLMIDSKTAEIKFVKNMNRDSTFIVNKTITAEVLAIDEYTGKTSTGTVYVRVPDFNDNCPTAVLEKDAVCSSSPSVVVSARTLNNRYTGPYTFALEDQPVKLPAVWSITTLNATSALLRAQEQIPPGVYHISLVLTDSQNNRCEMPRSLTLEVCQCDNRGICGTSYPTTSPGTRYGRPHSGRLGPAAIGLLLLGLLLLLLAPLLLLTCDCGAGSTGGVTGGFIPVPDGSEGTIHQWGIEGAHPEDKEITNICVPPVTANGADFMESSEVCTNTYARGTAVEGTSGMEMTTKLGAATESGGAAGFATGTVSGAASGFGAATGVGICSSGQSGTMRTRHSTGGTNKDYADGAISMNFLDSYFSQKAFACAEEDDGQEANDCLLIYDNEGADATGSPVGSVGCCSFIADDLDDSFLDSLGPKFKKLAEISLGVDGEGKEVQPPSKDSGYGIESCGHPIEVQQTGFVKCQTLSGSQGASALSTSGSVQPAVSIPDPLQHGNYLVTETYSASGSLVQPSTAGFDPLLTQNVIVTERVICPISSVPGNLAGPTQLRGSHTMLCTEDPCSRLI
ALR inh = inhibitors of human ALR sulfhydryl oxidase, primary screen, biochemical, H2O2 detection, HRP-luminol luminescence, single point; purified ALR, DTT oxidation; inhibition, % (concentration not given with the values); 3.8% of 290,000 active; AID 485317, 2010;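 active = mean replicate inhibition above about 79%, with every replicate also reaching it, limit read from the data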
* = called active by the depositor; ! = not confirmed by another sample. An excerpt weighted towards active compounds, which were near 4.6% of everything screened.

For Cc1cccc(NC(=O)c2nc[nH]c2C(=O)Nc2cc(Br)ccc2F)c1 the results were DSG3 Ab inh 106.
Cc1ccn2c(Nc3ccc4c(c3)OCO4)c(-c3ccc(O)cc3)nc2c1 was read as NALP1 inh 27, Arr AP2 block 17, PolyA inhibitor -6, NALP3 yeast inh 6, DSG3 Ab inh 100 and ALR inh 85*.
`COc1ccc(C(=O)C2CCCN(Cc3c[nH]c4ccccc34)C2)c(OC)c1` (stereo unspecified) gave NALP1 inh 28*, Arr AP2 block 3, PolyA inhibitor 21, NALP3 yeast inh 14, DSG3 Ab inh 108 and ALR inh 7.
`Cc1ccn2c(NC3CCCC3)c(-c3cccs3)nc2c1` gave NALP1 inh -16, Arr AP2 block 1, PolyA inhibitor -17, NALP3 yeast inh 18, DSG3 Ab inh 99 and ALR inh 64.
`Cc1ccc(-c2csc(NC(=O)CSc3nc(C)cc(=O)[nH]3)n2)cc1` gave NALP1 inh 6, PolyA inhibitor 18, NALP3 yeast inh 1 and ALR inh 99*.
`CC(=O)N1CCOc2cc(S(=O)(=O)NCc3ccc(F)cc3)c(C)cc21` gave NALP1 inh 8, Arr AP2 block 3, PolyA inhibitor 4, NALP3 yeast inh 15, DSG3 Ab inh 107 and ALR inh -3.
Screening CCCc1cc(=O)[nH]c(Nc2ccc(N3CCCCC3)cc2)n1 returned NALP1 inh 15, Arr AP2 block 23, PolyA inhibitor 2, NALP3 yeast inh 2, DSG3 Ab inh 104 and ALR inh 98*.
CN(C(=O)c1ccc(F)cc1)c1ccc(OCC(=O)Nc2ccccc2C(=O)O)cc1 was read as Arr AP2 block -2, NALP3 yeast inh 1, DSG3 Ab inh 122 and ALR inh -7.
COC(=O)c1sc(SC)c(S(=O)(=O)C(C)C)c1N/N=C(\C#N)C(=O)c1ccccc1 was read as NALP1 inh 12, Arr AP2 block 3, PolyA inhibitor 5, NALP3 yeast inh 13, DSG3 Ab inh 113 and ALR inh -1.
For CC(=C\c1ccccc1)/C=C1/SC(=O)N(CCCC(=O)Nc2ccc(C(=O)O)cc2)C1=O the results were NALP1 inh -1, Arr AP2 block -13, PolyA inhibitor 7, NALP3 yeast inh 6, DSG3 Ab inh 103 and ALR inh 97*.
Screening CC(NC(=O)C(=O)N1CCCCC1)C(c1cccs1)N1CCN(c2ccc(F)cc2)CC1 (stereo unspecified) returned NALP1 inh 9, Arr AP2 block 8, PolyA inhibitor -9, NALP3 yeast inh 8, DSG3 Ab inh 101 and ALR inh 98*.
For COc1ccccc1CCNC(=O)Cn1ccc2cc(S(=O)(=O)N3CCC(C)CC3)ccc21 the results were NALP1 inh 28, Arr AP2 block -2, PolyA inhibitor -25, NALP3 yeast inh -2, DSG3 Ab inh 101 and ALR inh 0.
CN1/C(=C\C=Nc2ccc3ccccc3c2)C(C)(C)c2ccccc21 was read as NALP1 inh 28*, Arr AP2 block 12 and NALP3 yeast inh 15.
For Cc1ccc(S(=O)(=O)N2[C@@H](c3ccc(Cl)cc3)C(C(=O)O)=CC[C@H]2c2ccc(C(C)C)cc2)cc1 the results were Arr AP2 block 2, NALP3 yeast inh -9, DSG3 Ab inh 104 and ALR inh 95*.
`O=C1NC(=O)C(=C2CCOC2=O)N1` gave DSG3 Ab inh 108.
For COc1ccccc1C#Cc1cnc2c(c1)C(=O)N([C@H](C)CO)C[C@@H](C)[C@@H](CN(C)C(=O)c1ccc3c(c1)OCO3)O2 the results were DSG3 Ab inh 112.
Screening O=C(Cc1ccccc1)N1CCN=C1SCc1ccc([N+](=O)[O-])cc1 returned NALP1 inh 28, Arr AP2 block 6, PolyA inhibitor 19, NALP3 yeast inh -8 and DSG3 Ab inh 103.
Screening ClCC1NCC(c2ccccc2Cl)c2c1[nH]c1ccccc21 (stereo unspecified) returned NALP1 inh 3, Arr AP2 block 8, PolyA inhibitor 22, NALP3 yeast inh 3, DSG3 Ab inh 148 and ALR inh 98*.
`CCOC(=O)c1sc(NS(=O)(=O)c2ccc(C)cc2)nc1C` gave NALP1 inh 9, Arr AP2 block 12, PolyA inhibitor -8, NALP3 yeast inh 8, DSG3 Ab inh 105 and ALR inh 49.
Screening CCOC(=O)c1oc2c(O)c(O)ccc2c(=O)c1-c1nncn1-c1ccccc1 returned NALP1 inh 11, Arr AP2 block -2, PolyA inhibitor 2, NALP3 yeast inh 3 and DSG3 Ab inh 105.
Screening CCOc1ccc(NC(=O)CSc2nc(=O)n(Cc3cccnc3)c3c2CCC3)cc1 returned Arr AP2 block 5, PolyA inhibitor 0, NALP3 yeast inh 14, DSG3 Ab inh 119 and ALR inh 99*.
Screening O=c1[nH]c(/C=C\c2ccccc2F)nc(O)c1[N+](=O)[O-] returned NALP1 inh 9, Arr AP2 block 16, PolyA inhibitor -8, NALP3 yeast inh 3, DSG3 Ab inh 93 and ALR inh 97*.
`COc1cc(/C=C2\COC/C(=C\c3ccc(O)c(OC)c3)C2=O)ccc1O` gave NALP1 inh -8, Arr AP2 block 49, PolyA inhibitor 2, NALP3 yeast inh 43, DSG3 Ab inh 97 and ALR inh 28.
`CNC[C@H]1OCc2ccccc2-c2ccccc2C(=O)N([C@H](C)CO)C[C@H]1C` gave DSG3 Ab inh 106.
Cc1nnc(SCC(=O)c2ccccc2F)n1Cc1ccccc1 was read as Arr AP2 block -27, PolyA inhibitor 3, NALP3 yeast inh 0, DSG3 Ab inh 105 and ALR inh 94*.
NS(=O)(=O)c1ccc(Nc2nc(-c3ccc(O)cc3O)cs2)cc1 was read as NALP1 inh -12, Arr AP2 block -2, PolyA inhibitor -4, NALP3 yeast inh -3, DSG3 Ab inh 120 and ALR inh 99*.
Screening Cn1c(=O)[nH]c(=O)c2c1nc1n2CC(O)CN1c1ccccc1 (stereo unspecified) returned NALP1 inh 20, Arr AP2 block 15, PolyA inhibitor 12, NALP3 yeast inh -2, DSG3 Ab inh 109 and ALR inh 13.
C[C@H](NC(=O)c1ccccc1)C(=O)OCC(=O)Nc1ccc(Cl)cn1 was read as DSG3 Ab inh 105.
Screening Cc1ccc2nc(-c3ccncc3)cc(-c3ccccc3)c2c1 returned NALP1 inh 34*, Arr AP2 block 20, PolyA inhibitor -35, NALP3 yeast inh 13, DSG3 Ab inh 97 and ALR inh -3.
Screening O[C@H]1C[C@H](c2ccc(Cl)cc2)N(CC2CCCCC2)C[C@@H]1n1cc(-c2ccc(F)cc2)nn1 returned DSG3 Ab inh 109.
`Nc1ccccc1OCCOCCOc1ccccc1N` gave NALP1 inh 15, Arr AP2 block 18, PolyA inhibitor 3, NALP3 yeast inh 4, DSG3 Ab inh 99 and ALR inh 98*.
